# Reference: ChEMBL document CHEMBL4732224, “Structure activity refinement of phenylsulfonyl piperazines as antimalarials that block erythrocytic invasion” (Eur J Med Chem, 2021)
# Active and inactive are the calls of the source. No cut-off for these calls is given here.
# Key:
# Plasmodium falciparum [1] = test: Antimalarial activity against Plasmodium falciparum 3D7 incubated for 72 hrs by LDH assay; type: functional, organism-based; settings: 3D7, 72 h
# How it was run: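 Asexual blood-stage P. falciparum 3D7 parasites were cultured with compound for 72 h, and viability was read by lactate dehydrogenase (LDH) activity.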
# Plasmodium falciparum [2] = test: Antimalarial activity against Plasmodium falciparum NF54 early stage (1 to 3) expressing Pfs16-LUC-GFP assessed as growth inhibition by high content imaging assay; type: functional, organism-based
# Plasmodium falciparum [3] = test: Antimalarial activity against Plasmodium falciparum NF54 late stage ([…]) expressing Pfs16-LUC-GFP assessed as growth inhibition by high content imaging assay; type: functional, organism-based
# Plasmodium falciparum [4] = test: Antimalarial activity against asexual blood stage of artemisinin-resistant Plasmodium falciparum Cam3.12539T cambodian isolate assessed as reduction in cell viability after 72 hrs by EtBr staining based flow cytometric analysis; type: functional, organism-based; settings: Cam3.12539T cambodian isolat
# Plasmodium falciparum [5] = test: Antimalarial activity against asexual blood stage of chloroquine-resistant Plasmodium falciparum 7G8 assessed as reduction in cell viability after 72 hrs by EtBr staining based flow cytometric analysis; type: functional, organism-based; settings: 7G8, 72 h
# Plasmodium falciparum [6] = test: Antimalarial activity against asexual blood stage of chloroquine-resistant Plasmodium falciparum Dd2 assessed as reduction in cell viability after 72 hrs by EtBr staining based flow cytometric analysis; type: functional, organism-based; settings: Dd2, 72 h
# Plasmodium falciparum [7] = test: Antimalarial activity against asexual blood stage of Mefloquine-resistant Plasmodium falciparum W2mef assessed as reduction in cell viability after 72 hrs by EtBr staining based flow cytometric analysis; type: functional, organism-based
# Plasmodium knowlesi = test: Antimalarial activity against asexual blood stage of Plasmodium knowlesi YHI assessed as reduction in cell viability after 48 hrs by EtBr staining based flow cytometric analysis; type: functional, organism-based
# Plasmodium falciparum [8] = test: Antimalarial activity against asexual blood stage of Plasmodium falciparum 3D7 assessed as reduction in cell viability after 72 hrs by EtBr staining based flow cytometric analysis; type: functional, organism-based; settings: 3D7, 72 h
# Plasmodium falciparum [9] = test: Antimalarial activity against Plasmodium falciparum NF54 late stage ([…]) expressing Pfs16-LUC-GFP assessed as growth inhibition at 20 uM by high content imaging assay relative to control; type: functional; settings: read-out: GI
# HepG2 = test: Cytotoxicity against human HePG2 cells assessed as growth inhibition after 48 hrs by Cell Titer-Glo assay; type: cell-based; settings: HepG2, 48 h
# Plasmodium falciparum [10] = test: Antimalarial activity against Plasmodium falciparum NF54 early stage (1 to 3) expressing Pfs16-LUC-GFP assessed as growth inhibition at 20 uM by high content imaging assay relative to control; type: functional; settings: read-out: GI
# Plasmodium falciparum [11] = test: Antimalarial activity against schizonts stage of Plasmodium falciparum D10 expressing PEXEL-Nluc infected in human RBC assessed as reduction in invasion at 5 times of EC90 concentration preincubated for 30 mins followed by compound wash out and measured after 24 hrs by luminometric method; type: functional, organism-based
# Plasmodium falciparum [12] = test: Antimalarial activity against schizonts stage of Plasmodium falciparum D10 expressing GFP infected in human RBC assessed as reduction in merozoites invade to RBC at 4 times of EC90 concentration after 6 hrs by flow cytometric analysis; type: functional, organism-based
# Plasmodium falciparum [13] = test: Antimalarial activity against schizonts stage of Plasmodium falciparum D10 expressing GFP infected in human RBC assessed as reduction in ring stage formation at 4 times of EC90 concentration after 6 hrs by flow cytometric analysis; type: functional, organism-based
# [14] = Intrinsic clearance in mouse liver microsomes at 1 uM in presence of NADPH measured up to 60 mins by LC-MS analysis; type: ADME, Microsome; settings: read-out: CLH
smiles,measurement,setting,value
C[C@H]1[C@H](OC(=O)CCC(=O)O)O[C@@H]2O[C@@]3(C)CC[C@H]4[C@H](C)CC[C@@H]1[C@@]24OO3 [ARTESUNATE],EC50,Plasmodium falciparum [1],8 µM
same,EC50,Plasmodium falciparum [2],0.002 µM
same,EC50,Plasmodium falciparum [3],0.024 µM
CCN(CC)CCCC(C)Nc1ccnc2cc(Cl)ccc12 (stereo not drawn) [CHLOROQUINE],EC50,Plasmodium falciparum [4],0.56 µM
same,EC50,Plasmodium falciparum [5],0.32 µM
same,EC50,Plasmodium falciparum [6],0.58 µM
same,EC50,Plasmodium falciparum [1],21 µM
same,EC50,Plasmodium falciparum [7],0.25 µM
same,EC50,Plasmodium falciparum [2],0.097 µM
same,EC50,Plasmodium knowlesi,0.01 µM
same,EC50,Plasmodium falciparum [8],0.004 µM
same,inhibition of growth at 20 µM,Plasmodium falciparum [9],99%
same,EC50,Plasmodium falciparum [3],> 10 µM
CC(C(=O)N1CCc2ccccc2C1)N1CCN(S(=O)(=O)c2ccc(C(C)(C)C)cc2)CC1 (stereo not drawn),EC50,HepG2,29 µM
same,EC50,Plasmodium falciparum [1],0.99 µM
CC(C(=O)N1CCc2ccccc2C12CCCC2)N1CCN(S(=O)(=O)c2ccc(C(C)(C)C)cc2)CC1 (stereo not drawn),EC50,HepG2,> 40 µM
same,EC50,Plasmodium falciparum [1],0.81 µM
C[C@@H](C(=O)N1CCc2ccccc2C1(C)C)N1CCN(S(=O)(=O)c2ccc(C(C)(C)C)cc2)CC1,inhibition of growth at 20 µM,Plasmodium falciparum [10],79%
same,EC50,Plasmodium falciparum [4],0.02 µM
same,EC50,Plasmodium falciparum [5],0.03 µM
same,EC50,HepG2,26 µM
same,EC50,Plasmodium falciparum [6],0.06 µM
same,Activity,Plasmodium falciparum [11],Active
same,Activity,Plasmodium falciparum [12],Active
same,EC50,Plasmodium falciparum [1],0.11 µM
same,EC50,Plasmodium falciparum [7],0.04 µM
same,Activity,Plasmodium falciparum [13],Active
same,EC50,Plasmodium falciparum [2],> 10 µM
same,EC50,Plasmodium knowlesi,0.09 µM
same,EC50,Plasmodium falciparum [8],0.01 µM
same,inhibition of growth at 20 µM,Plasmodium falciparum [9],59%
same,EC50,Plasmodium falciparum [3],> 10 µM
CC(C)(C)c1ccc(S(=O)(=O)N2CCN(C(C(=O)N3CCCC3)c3ccccc3)CC2)cc1 (stereo not drawn),EC50,HepG2,> 40 µM
same,EC50,Plasmodium falciparum [1],5.1 µM
C[C@@H](C(=O)N1CCC(F)(F)CC1)N1CCN(S(=O)(=O)c2ccc(C(C)(C)C)cc2)CC1,inhibition of growth at 20 µM,Plasmodium falciparum [10],59%
same,EC50,Plasmodium falciparum [4],0.08 µM
same,EC50,Plasmodium falciparum [5],0.11 µM
same,EC50,HepG2,> 40 µM
same,EC50,Plasmodium falciparum [6],0.11 µM
same,Activity,Plasmodium falciparum [11],Active
same,Activity,Plasmodium falciparum [12],Active
same,EC50,Plasmodium falciparum [1],0.2 µM
same,EC50,Plasmodium falciparum [7],0.09 µM
same,Activity,Plasmodium falciparum [13],Active
same,EC50,Plasmodium falciparum [2],> 10 µM
same,EC50,Plasmodium knowlesi,0.26 µM
same,EC50,Plasmodium falciparum [8],0.05 µM
same,inhibition of growth at 20 µM,Plasmodium falciparum [9],47%
same,EC50,Plasmodium falciparum [3],> 10 µM
CC(C)(C)c1ccc(S(=O)(=O)N2CCN(C(C)(C)C(=O)N3CCCC3)CC2)cc1,EC50,HepG2,> 40 µM
same,EC50,Plasmodium falciparum [1],7.5 µM
C[C@@H](C(=O)N1CCCC1)N1CCN(S(=O)(=O)c2ccc([Si](C)(C)C)cc2)CC1,microsomal CLint at 1 µM,[14],> 866 µL/min/mg
same,EC50,HepG2,> 40 µM
same,EC50,Plasmodium falciparum [1],0.49 µM
CCC(C(=O)N1CCCC1)N1CCN(S(=O)(=O)c2ccc(C(C)(C)C)cc2)CC1 (stereo not drawn),EC50,HepG2,> 40 µM
same,EC50,Plasmodium falciparum [1],1.9 µM
CC(C(=O)N1CCCC1)C1CCN(S(=O)(=O)c2ccc(C(C)(C)C)cc2)CC1 (stereo not drawn),microsomal CLint at 1 µM,[14],532 µL/min/mg
same,EC50,HepG2,> 40 µM
same,EC50,Plasmodium falciparum [1],> 10 µM
COc1ccc2nc3cc(Cl)ccc3c(Nc3cc(CN4CCCC4)c(O)c(CN4CCCC4)c3)c2n1 [PYRONARIDINE],EC50,Plasmodium falciparum [2],0.053 µM
same,EC50,Plasmodium falciparum [3],1.24 µM
CC(C(=O)N1CCCCCC1)N1CCN(S(=O)(=O)c2ccc(C(C)(C)C)cc2)CC1 (stereo not drawn),EC50,HepG2,> 40 µM
same,EC50,Plasmodium falciparum [1],0.65 µM
CC(C(=O)N1CCCC1)N1C[C@@H]2C[C@H]1CN2S(=O)(=O)c1ccc(C(C)(C)C)cc1 (mixture of isomers),EC50,HepG2,> 40 µM
same,EC50,Plasmodium falciparum [1],> 10 µM
CC(C(=O)N1CCCC1)N1CCN(S(=O)(=O)c2ccc(C(C)(C)C)cc2)C(C)(C)C1 (stereo not drawn),EC50,HepG2,> 40 µM
same,EC50,Plasmodium falciparum [1],1.6 µM
CC(C(=O)N1CCOCC1)N1CCN(S(=O)(=O)c2ccc(C(C)(C)C)cc2)CC1 (stereo not drawn),EC50,HepG2,> 40 µM
same,EC50,Plasmodium falciparum [1],4.4 µM
CC(C(=O)N1CCCC1)N1CCN(S(=O)(=O)c2ccc(C(C)(C)C)cc2)[C@@H](C)C1 (stereo partly drawn),EC50,HepG2,> 40 µM
same,EC50,Plasmodium falciparum [1],1.9 µM
CC(C(=O)N1CCCC1)N1CCN(S(=O)(=O)c2cccc(C(C)(C)C)c2)CC1 (stereo not drawn),EC50,HepG2,> 40 µM
same,EC50,Plasmodium falciparum [1],8.4 µM
CC(C(=O)N1CCCC1)N1C[C@@H]2CN(S(=O)(=O)c3ccc(C(C)(C)C)cc3)C[C@@H]2C1 (stereo partly drawn),EC50,HepG2,> 40 µM
same,EC50,Plasmodium falciparum [1],4.3 µM
CC(C(=O)N(C)Cc1ccccc1)N1CCN(S(=O)(=O)c2ccc(C(C)(C)C)cc2)CC1 (stereo not drawn),EC50,HepG2,> 40 µM
same,EC50,Plasmodium falciparum [1],1.2 µM
CC(C(=O)N1CCCC1)N1[C@@H]2CC[C@H]1CN(S(=O)(=O)c1ccc(C(C)(C)C)cc1)C2 (stereo partly drawn),microsomal CLint at 1 µM,[14],473 µL/min/mg
same,EC50,HepG2,> 40 µM
same,EC50,Plasmodium falciparum [1],0.92 µM
CC(C(=O)N1CCc2ccccc2C1C)N1CCN(S(=O)(=O)c2ccc(C(C)(C)C)cc2)CC1 (stereo not drawn),EC50,HepG2,28 µM
same,EC50,Plasmodium falciparum [1],1.2 µM
CC(C)c1ccc(S(=O)(=O)N2CCN(C(C)C(=O)N3CCCC3)CC2)cc1 (stereo not drawn),EC50,HepG2,> 40 µM
same,EC50,Plasmodium falciparum [1],> 10 µM
CC(C(=O)N1C[C@H]2CCC[C@H]2C1)N1CCN(S(=O)(=O)c2ccc(C(C)(C)C)cc2)CC1 (stereo partly drawn),EC50,HepG2,> 40 µM
same,EC50,Plasmodium falciparum [1],0.81 µM
CC(C(=O)N1CCc2cccnc2C1)N1CCN(S(=O)(=O)c2ccc(C(C)(C)C)cc2)CC1 (stereo not drawn),EC50,HepG2,> 40 µM
same,EC50,Plasmodium falciparum [1],1.9 µM
CC(C(=O)N1CCCC1)N1CCCN(S(=O)(=O)c2ccc(C(C)(C)C)cc2)CC1 (stereo not drawn),EC50,HepG2,> 40 µM
same,EC50,Plasmodium falciparum [1],6.3 µM
CC1CCN(C(=O)C(C)N2CCN(S(=O)(=O)c3ccc(C(C)(C)C)cc3)CC2)CC1 (stereo not drawn),EC50,HepG2,> 40 µM
same,EC50,Plasmodium falciparum [1],1.3 µM
CC(C(=O)N1C2CCCC1CC2)N1CCN(S(=O)(=O)c2ccc(C(C)(C)C)cc2)CC1 (stereo not drawn),EC50,HepG2,> 40 µM
same,EC50,Plasmodium falciparum [1],0.92 µM
CC(C(=O)N1CCc2ccccc2C12CCCCC2)N1CCN(S(=O)(=O)c2ccc(C(C)(C)C)cc2)CC1 (stereo not drawn),EC50,HepG2,> 40 µM
same,EC50,Plasmodium falciparum [1],2.9 µM
CC(C(=O)N1CCCc2ccccc21)N1CCN(S(=O)(=O)c2ccc(C(C)(C)C)cc2)CC1 (stereo not drawn),EC50,HepG2,> 40 µM
same,EC50,Plasmodium falciparum [1],1.9 µM
CC(C(=O)N1Cc2ccccc2C1)N1CCN(S(=O)(=O)c2ccc(C(C)(C)C)cc2)CC1 (stereo not drawn),EC50,HepG2,> 40 µM
same,EC50,Plasmodium falciparum [1],1 µM
CC(C(=O)N(C)CCc1ccccc1)N1CCN(S(=O)(=O)c2ccc(C(C)(C)C)cc2)CC1 (stereo not drawn),EC50,HepG2,17 µM
same,EC50,Plasmodium falciparum [1],2.1 µM
CC(C(=O)N1CCCC1)N1CCN(S(=O)(=O)c2ccc(C(C)(C)CO)cc2)CC1 (stereo not drawn),EC50,HepG2,> 40 µM
same,EC50,Plasmodium falciparum [1],> 10 µM
CCN(CC)C(=O)C(C)N1CCN(S(=O)(=O)c2ccc(C(C)(C)C)cc2)CC1 (stereo not drawn),EC50,HepG2,> 40 µM
same,EC50,Plasmodium falciparum [1],1.8 µM
CC(C(=O)N1CCC2(CC1)CC2)N1CCN(S(=O)(=O)c2ccc(C(C)(C)C)cc2)CC1 (stereo not drawn),EC50,HepG2,> 40 µM
same,EC50,Plasmodium falciparum [1],0.3 µM
CC(C(=O)N1CCCC1)N1CCN(S(=O)(=O)c2ccc([Si](C)(C)C)cc2)CC1 (stereo not drawn),EC50,HepG2,> 40 µM
same,EC50,Plasmodium falciparum [1],1.3 µM
CCC(C)c1ccc(S(=O)(=O)N2CCN(C(C)C(=O)N3CCCC3)CC2)cc1 (stereo not drawn),EC50,HepG2,> 40 µM
same,EC50,Plasmodium falciparum [1],9.1 µM
C[C@H](C(=O)N1CCCCC1)N1CCN(S(=O)(=O)c2ccc(C(C)(C)C)cc2)CC1,EC50,HepG2,> 40 µM
same,EC50,Plasmodium falciparum [1],6.9 µM
CC(C(=O)N1CCCCC1)N1CCN(S(=O)(=O)c2ccc(C(C)(C)C)cc2)CC1 (stereo not drawn),EC50,HepG2,> 40 µM
same,EC50,Plasmodium falciparum [1],0.5 µM
CC(C(=O)N1CC2CC2C1)N1CCN(S(=O)(=O)c2ccc(C(C)(C)C)cc2)CC1 (stereo not drawn),EC50,HepG2,> 40 µM
same,EC50,Plasmodium falciparum [1],0.33 µM
